# Experiments:
# LC3B-II = assay: Autophagy assay; assay type: cell-based; details: for LC3B-II levels: 4 h, 6 at 5 μM, BafA1 at 100 nM, versus DMSO
# How it was run: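 MDA-MB-231 or MDA-MB-468 cells in DMEM with 10% FBS at 37 °C, 5% CO2, treated 4 h with test compound or DMSO vehicle. Hypoxia (1% O2) served as the autophagy positive control. Bafilomycin A1 (100 nM) was added 4 h before harvest. Cells were lysed in NP40 buffer with protease and phosphatase inhibitors, run on SDS-PAGE and transferred to PVDF. Blots were probed overnight at 4 °C with anti-LC3B (1:3000), then HRP secondary (1:10,000), with ECL detection of LC3B-I and LC3B-II.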
# phospho p53 (Ser15) = assay: Western blot of p53 Ser15 phosphorylation; assay type: cell-based; details: MDA-MB-468 cells, over 48 h
# cyclin A2 = assay: Western blot of cyclin A2 levels; assay type: cell-based; details: over 48 h
# BMX/ETK = molecular target: T1, BMX/ETK (Homo sapiens, UniProt P51813); assay: Kinase panel IC50, BMX/ETK; assay type: biochemical
# T1 sequence (P51813 1-675): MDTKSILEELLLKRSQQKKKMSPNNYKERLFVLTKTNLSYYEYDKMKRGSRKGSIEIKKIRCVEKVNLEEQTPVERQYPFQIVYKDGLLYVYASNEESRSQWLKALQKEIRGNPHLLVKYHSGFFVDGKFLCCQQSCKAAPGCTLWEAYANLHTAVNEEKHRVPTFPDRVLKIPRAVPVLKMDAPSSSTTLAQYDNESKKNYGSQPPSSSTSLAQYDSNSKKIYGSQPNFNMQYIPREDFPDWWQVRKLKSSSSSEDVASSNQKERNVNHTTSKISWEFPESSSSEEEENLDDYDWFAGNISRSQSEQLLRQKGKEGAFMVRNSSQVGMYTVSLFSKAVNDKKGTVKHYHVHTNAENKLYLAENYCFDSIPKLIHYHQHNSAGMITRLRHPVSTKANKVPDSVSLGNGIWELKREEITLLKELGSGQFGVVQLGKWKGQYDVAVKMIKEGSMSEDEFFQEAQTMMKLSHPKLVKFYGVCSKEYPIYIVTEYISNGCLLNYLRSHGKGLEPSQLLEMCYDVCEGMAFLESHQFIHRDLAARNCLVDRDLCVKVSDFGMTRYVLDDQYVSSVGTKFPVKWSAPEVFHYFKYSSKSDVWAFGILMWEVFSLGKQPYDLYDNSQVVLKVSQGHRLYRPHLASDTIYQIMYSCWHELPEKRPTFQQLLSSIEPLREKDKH
# MDMX = assay: Immunoblot of MDMX levels; assay type: cell-based; details: MDA-MB-231 cells, increasing concentration
# How it was run: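 MDA-MB-231 cells (DMEM, 10% FBS, 37 °C, 5% CO2) were exposed to rising test compound concentrations. Whole-cell RIPA lysates with protease and phosphatase inhibitors were prepared, and 30 µg protein was resolved by 10% SDS-PAGE and moved to nitrocellulose. Blots were probed with primary antibody overnight at 4 °C, then with IRDye 800 anti-mouse or Alexa Fluor 680 anti-rabbit IgG for 1 h at RT. Bands were read by infrared imaging.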
# phospho STAT3 (Tyr705) = assay: Western blot of STAT3 phosphorylation; assay type: cell-based
# MELK = MELK (Homo sapiens, UniProt Q14680); assay: MELK kinase activity inhibition; assay type: biochemical; details: for change of MELK IC50 / activity relative to parent compound 6: weaker than 6 (higher IC50)
# Bcl-XL = assay: Western blot of Bcl-XL levels; assay type: cell-based
# phospho Akt = assay: Western blot of Akt phosphorylation; assay type: cell-based
# JAK2 = JAK2 (Homo sapiens, UniProt O60674); assay: JAK kinase activity, JAK2; assay type: biochemical
# JAK1 = JAK1 (Homo sapiens, UniProt P23458); assay: JAK kinase activity, JAK1; assay type: biochemical
# p53 = assay: Western blot of p53 levels; assay type: cell-based
# survivin = assay: Western blot of survivin levels; assay type: cell-based; details: sustained over 48 h
# p21WAF1/CIP1 = assay: Western blot of p21 levels; assay type: cell-based; details: 5 μM, from 4 h, sustained over 48 h
# JAK3 = molecular target: T2, JAK3 (Homo sapiens, UniProt P52333); assay: JAK kinase activity, JAK3; assay type: biochemical
# T2 sequence (P52333 1-1124): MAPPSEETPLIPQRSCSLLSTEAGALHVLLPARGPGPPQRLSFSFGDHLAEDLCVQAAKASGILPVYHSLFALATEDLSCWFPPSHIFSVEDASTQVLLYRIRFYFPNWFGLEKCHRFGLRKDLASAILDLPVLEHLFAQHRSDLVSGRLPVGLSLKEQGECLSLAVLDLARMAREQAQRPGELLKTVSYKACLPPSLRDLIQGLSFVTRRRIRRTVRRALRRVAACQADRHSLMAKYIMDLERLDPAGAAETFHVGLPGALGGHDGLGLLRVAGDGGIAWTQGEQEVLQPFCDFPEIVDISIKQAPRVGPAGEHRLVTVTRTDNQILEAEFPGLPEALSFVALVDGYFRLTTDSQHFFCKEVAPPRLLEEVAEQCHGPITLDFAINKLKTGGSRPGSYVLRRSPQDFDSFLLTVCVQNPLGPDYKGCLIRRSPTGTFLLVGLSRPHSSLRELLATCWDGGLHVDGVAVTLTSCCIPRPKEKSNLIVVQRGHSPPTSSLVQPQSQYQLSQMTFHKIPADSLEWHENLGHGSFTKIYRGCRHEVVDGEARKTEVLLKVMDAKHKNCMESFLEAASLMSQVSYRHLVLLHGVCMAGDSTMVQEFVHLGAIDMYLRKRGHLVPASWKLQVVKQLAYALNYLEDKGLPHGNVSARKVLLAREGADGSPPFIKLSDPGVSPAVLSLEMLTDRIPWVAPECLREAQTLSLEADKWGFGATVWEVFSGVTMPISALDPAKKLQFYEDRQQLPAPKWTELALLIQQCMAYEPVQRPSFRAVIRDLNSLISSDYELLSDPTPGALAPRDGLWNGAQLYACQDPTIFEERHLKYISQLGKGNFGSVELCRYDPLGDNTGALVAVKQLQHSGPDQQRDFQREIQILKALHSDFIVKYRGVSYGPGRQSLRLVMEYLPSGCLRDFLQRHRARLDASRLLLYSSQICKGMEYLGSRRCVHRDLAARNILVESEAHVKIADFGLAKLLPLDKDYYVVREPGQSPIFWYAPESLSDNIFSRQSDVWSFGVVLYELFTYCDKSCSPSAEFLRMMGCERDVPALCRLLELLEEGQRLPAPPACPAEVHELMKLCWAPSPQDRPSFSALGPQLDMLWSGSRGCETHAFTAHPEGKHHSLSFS
# Sequence of MELK (Q14680 whole entry): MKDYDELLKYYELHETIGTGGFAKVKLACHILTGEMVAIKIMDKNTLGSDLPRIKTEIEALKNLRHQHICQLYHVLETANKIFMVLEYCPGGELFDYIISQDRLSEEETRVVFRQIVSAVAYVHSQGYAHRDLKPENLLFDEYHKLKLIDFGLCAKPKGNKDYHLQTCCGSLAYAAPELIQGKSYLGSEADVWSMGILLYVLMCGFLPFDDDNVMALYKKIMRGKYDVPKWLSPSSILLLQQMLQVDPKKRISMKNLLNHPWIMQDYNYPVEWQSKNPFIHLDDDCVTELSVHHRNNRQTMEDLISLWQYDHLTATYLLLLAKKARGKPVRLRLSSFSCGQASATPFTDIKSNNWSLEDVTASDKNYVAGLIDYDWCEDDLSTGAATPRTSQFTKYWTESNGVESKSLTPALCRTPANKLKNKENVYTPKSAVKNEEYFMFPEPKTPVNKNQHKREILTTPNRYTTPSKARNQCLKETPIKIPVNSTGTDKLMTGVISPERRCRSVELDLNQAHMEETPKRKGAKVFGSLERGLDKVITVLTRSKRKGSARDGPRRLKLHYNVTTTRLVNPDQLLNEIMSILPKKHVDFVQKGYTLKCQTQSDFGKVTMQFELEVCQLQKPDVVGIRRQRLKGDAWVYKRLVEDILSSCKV
# Sequence of JAK2 (O60674 whole entry): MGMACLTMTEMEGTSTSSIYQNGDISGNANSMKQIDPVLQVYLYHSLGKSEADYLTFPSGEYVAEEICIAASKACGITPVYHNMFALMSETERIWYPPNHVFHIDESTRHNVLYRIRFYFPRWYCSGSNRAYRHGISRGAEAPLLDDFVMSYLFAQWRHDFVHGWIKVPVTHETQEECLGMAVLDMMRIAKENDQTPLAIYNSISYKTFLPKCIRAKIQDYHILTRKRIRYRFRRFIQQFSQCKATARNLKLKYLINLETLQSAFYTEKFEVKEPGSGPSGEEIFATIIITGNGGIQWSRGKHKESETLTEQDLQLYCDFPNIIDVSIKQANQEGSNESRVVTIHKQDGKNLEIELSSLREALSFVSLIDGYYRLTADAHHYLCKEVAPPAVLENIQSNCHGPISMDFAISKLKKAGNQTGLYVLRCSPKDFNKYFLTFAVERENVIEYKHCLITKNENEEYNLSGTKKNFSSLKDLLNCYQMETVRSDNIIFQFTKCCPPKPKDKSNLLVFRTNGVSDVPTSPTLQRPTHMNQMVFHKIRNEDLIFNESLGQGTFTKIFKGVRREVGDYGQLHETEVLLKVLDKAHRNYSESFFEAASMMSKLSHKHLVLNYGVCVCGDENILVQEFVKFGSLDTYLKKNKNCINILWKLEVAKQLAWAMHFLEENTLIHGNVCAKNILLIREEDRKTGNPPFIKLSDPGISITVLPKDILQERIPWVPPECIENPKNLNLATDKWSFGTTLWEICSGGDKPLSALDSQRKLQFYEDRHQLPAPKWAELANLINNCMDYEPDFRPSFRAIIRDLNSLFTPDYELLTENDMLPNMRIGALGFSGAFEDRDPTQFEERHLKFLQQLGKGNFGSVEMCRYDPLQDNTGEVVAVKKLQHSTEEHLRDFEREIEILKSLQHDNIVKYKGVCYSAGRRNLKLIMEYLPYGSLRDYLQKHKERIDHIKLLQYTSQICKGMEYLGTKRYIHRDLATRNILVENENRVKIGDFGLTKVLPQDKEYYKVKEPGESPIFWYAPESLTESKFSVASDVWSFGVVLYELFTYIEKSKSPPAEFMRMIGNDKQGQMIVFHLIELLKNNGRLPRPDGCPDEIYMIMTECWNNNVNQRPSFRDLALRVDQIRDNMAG
# Sequence of JAK1 (P23458 whole entry): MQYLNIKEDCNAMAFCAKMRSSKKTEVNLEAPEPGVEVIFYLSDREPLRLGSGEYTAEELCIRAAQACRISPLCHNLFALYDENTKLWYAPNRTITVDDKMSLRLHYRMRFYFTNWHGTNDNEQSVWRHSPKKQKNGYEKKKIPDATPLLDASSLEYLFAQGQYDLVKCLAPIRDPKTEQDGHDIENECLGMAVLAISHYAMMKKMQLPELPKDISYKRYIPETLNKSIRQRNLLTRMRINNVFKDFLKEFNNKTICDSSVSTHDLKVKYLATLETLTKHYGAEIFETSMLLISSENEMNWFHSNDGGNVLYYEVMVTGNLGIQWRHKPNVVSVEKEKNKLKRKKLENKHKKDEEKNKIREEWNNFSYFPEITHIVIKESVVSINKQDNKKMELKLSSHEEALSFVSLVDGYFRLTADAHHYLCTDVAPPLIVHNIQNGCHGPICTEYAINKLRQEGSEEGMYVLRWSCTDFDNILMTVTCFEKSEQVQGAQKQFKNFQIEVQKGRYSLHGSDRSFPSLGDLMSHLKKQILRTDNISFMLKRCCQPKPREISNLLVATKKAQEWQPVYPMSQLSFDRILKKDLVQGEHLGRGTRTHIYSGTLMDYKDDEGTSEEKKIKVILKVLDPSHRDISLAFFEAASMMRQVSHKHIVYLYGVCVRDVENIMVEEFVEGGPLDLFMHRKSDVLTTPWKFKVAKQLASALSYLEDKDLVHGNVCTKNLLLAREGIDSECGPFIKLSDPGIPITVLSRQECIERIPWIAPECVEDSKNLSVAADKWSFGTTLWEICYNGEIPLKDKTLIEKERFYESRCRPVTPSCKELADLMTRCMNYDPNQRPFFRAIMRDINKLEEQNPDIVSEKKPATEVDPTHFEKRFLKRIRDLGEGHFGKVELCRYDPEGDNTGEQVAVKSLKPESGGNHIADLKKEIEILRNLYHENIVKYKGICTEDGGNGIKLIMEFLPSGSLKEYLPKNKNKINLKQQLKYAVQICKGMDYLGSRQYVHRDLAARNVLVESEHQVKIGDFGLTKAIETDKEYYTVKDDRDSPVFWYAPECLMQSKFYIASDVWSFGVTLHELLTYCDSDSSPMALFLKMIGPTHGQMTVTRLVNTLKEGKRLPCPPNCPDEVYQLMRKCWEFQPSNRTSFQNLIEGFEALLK
smiles,measurement,setting,value
"CO/C1=C\C(C)=C\[C@@H](C)[C@@H](O)[C@@H](C)C/C(C)=C/C=C/[C@H](OC)[C@@H]([C@@H](C)[C@@H](O)[C@H](C)[C@@]2(O)C[C@@H](O)[C@H](C)[C@@H](C(C)C)O2)OC1=O [BafA1, Bafilomycin A1, reference compound]",LC3B-II levels,LC3B-II; MDA-MB-231 cells,more modest increase
same,LC3B-II levels,LC3B-II; MDA-MB-468 cells,substantial increase
"CCN(CC)CCCC(C)Nc1nc(/C=C/c2c(Cl)cc(Cl)cc2Cl)nc2ccc(N)cc12 (stereo not shown) [Compound 6, (E)-N^4-(5-(diethylamino)pentan-2-yl)-2-(2,4,6-trichlorostyryl) quinazoline-4,6-diamine]",phosphorylation at Ser15 of p53,phospho p53 (Ser15),inhibited
same,cyclin A2 level,cyclin A2; MDA-MB-231 cells,down-regulated
same,cyclin A2 level,cyclin A2; MDA-MB-468 cells,down-regulated
same,IC50,BMX/ETK,~1 µM
same,MDMX levels,MDMX,increase
same,STAT3 phosphorylation,"phospho STAT3 (Tyr705); MDA-MB-231 cells, levels recover more slowly",inhibited
same,STAT3 phosphorylation,phospho STAT3 (Tyr705); MDA-MB-468 cells,inhibited
same,"STAT3 phosphorylation, time course","phospho STAT3 (Tyr705); MDA-MB-468 cells, at 4 h, levels restored after 8 h",completely inhibited
same,IC50,MELK,~1 µM
same,Bcl-XL expression,Bcl-XL; MDA-MB-231 cells,reduced expression
same,Bcl-XL expression,Bcl-XL; MDA-MB-468 cells,reduced expression
same,Akt phosphorylation,phospho Akt,no effect
same,inhibition of JAK kinase activity (JAK2),JAK2,lack of inhibition
same,inhibition of JAK kinase activity (JAK1),JAK1,lack of inhibition
same,p53 levels,p53; MDA-MB-231 cells,does not affect
same,p53 levels,"p53; MDA-MB-468 cells, over 48 h",no effect
same,survivin level,survivin; MDA-MB-231 cells,down-regulation
same,survivin level,survivin; MDA-MB-468 cells,down-regulation
same,p21WAF1/CIP1 level,p21WAF1/CIP1; MDA-MB-231 cells,up-regulated
same,p21WAF1/CIP1 level,p21WAF1/CIP1; MDA-MB-468 cells,up-regulated
same,inhibition of JAK kinase activity (JAK3),JAK3,lack of inhibition
same,LC3B-II levels,LC3B-II; MDA-MB-231 cells,pronounced increase
same,LC3B-II levels,LC3B-II; MDA-MB-468 cells,pronounced increase
same,autophagic flux,"LC3B-II; MDA-MB-468 or MDA-MB-231 cells, LC3B-II not further increased by co-treatment with BafA1",inhibiting autophagic flux
"CCN(CC)CCCCNc1nc(/C=C/c2c(Cl)cc(Cl)cc2Cl)nc2ccc(N)cc12 [Compound 18, (E)-N^4-(4-(diethylamino)butyl)-2-(2,4,6-trichlorostyryl) quinazoline-4,6-diamine]",change of MELK IC50 / activity relative to parent compound 6,MELK,little effect
Nc1ccc2nc(/C=C/c3ccc(C(F)(F)F)cc3)nc(NCCCN3CCOCC3)c2c1 [Compound 20],change of MELK IC50 / activity relative to parent compound 6,MELK,twofold reduction

# Source: PMC6668347 (Bioorganic & medicinal chemistry, 2017)
